In ChEMBL document CHEMBL1144203, “Synthesis and antiviral evaluation of acyclic azanucleosides developed from sulfanilamide as a lead structure” (Bioorg Med Chem, 2008) one finds MCC, CC50 and Activity data, which are given here for 8 molecules.

A short description of series [1]: Cytotoxicity against HEL cells assessed as alteration in cell morphology by MTS assay. It is filed as cell-based. As to conditions: human. The procedure, abridged: (§1)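 Uninfected host cells (HEL or HeLa) exposed to compounds […]. The minimal cytotoxic concentration (MCC) is the lowest concentration causing a microscopically detectable change in normal cell morphology. CC50 is the concentration giving a 50% fall in cell viability by the colorimetric formazan-based MTS assay.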
For orientation: Tetrazolium dyes change colour on reduction, which living cells bring about.

Series [2] can be described thus: Cytotoxicity against CRFK cells assessed as decrease in cell viability by MTS assay. The settings on record: cat. Format: cell-based, Felis catus. The essentials: (§2)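 Uninfected host cells were exposed to compound. CC50 was taken as the concentration giving a 50% fall in cell viability, measured by a colorimetric formazan-based MTS assay.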
Series [3] deals with Feline coronavirus. In words: Antiviral activity against feline coronavirus infected in CRFK cells assessed as inhibition of virus-induced cytopathic effect at 100 uM by MTS assay. Format: functional, organism-based. (Protection from cytopathic effect is a common read-out in antiviral testing.)
Series [4] deals with Human alphaherpesvirus 2. In words: Antiviral activity against HSV2 virus infected in HEL cells assessed as inhibition of virus-induced cytopathic effect at 100 uM by MTS assay. It is filed as functional, organism-based.
Series [5] deals with Felid alphaherpesvirus 1. In words: Antiviral activity against feline herpes virus infected in CRFK cells assessed as inhibition of virus-induced cytopathic effect at 100 uM by MTS assay. It is filed as functional, organism-based.
Series [6] deals with HeLa. As to the kind of experiment: Cytotoxicity against human HeLa cells assessed as decrease in cell viability upto 100 uM by MTS assay. Format: functional, cell-based. The essentials: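 Uninfected HeLa host cells were tested up to 100 μM. CC50 is the concentration causing a 50% drop in cell viability by colorimetric formazan-based MTS assay. Alternatively, MCC is the minimal concentration giving microscopically detectable alteration of normal cell morphology.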

Series [7] relates to Mammalian orthoreovirus 1. As to the kind of experiment: Antiviral activity against Reovirus1 infected in Vero cells assessed as inhibition of virus-induced cytopathic effect at 100 uM by MTS assay. It is filed as functional, organism-based. The procedure, abridged:
(§3)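 Vero cell monolayers were infected with the virus in cell-based CPE assays. EC50 is the concentration giving 50% inhibition of virus-induced cytopathic effect, scored visually or by MTS formazan colorimetric cell-viability read-out. The highest concentration tested was 100 μM for most compounds and lower for a few.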

For series [8], the system named is Sindbis virus. In words: Antiviral activity against Sindbis virus infected in Vero cells assessed as inhibition of virus-induced cytopathic effect at 100 uM by MTS assay. It is filed as functional, organism-based. The essentials:
as §3

Series [9] is described as follows: Cytotoxicity against MDCK cells assessed as decrease in cell viability by MTS assay. Format: cell-based, Canis lupus familiaris. The settings on record: dog. The procedure, abridged: as §2
For series [10], the system named is Punta Toro virus. In words: Antiviral activity against Punta Toro virus infected in Vero cells assessed as inhibition of virus-induced cytopathic effect at 100 uM by MTS assay. Format: functional, organism-based. The essentials: as §3
Series [11] relates to Human respirovirus 3. In words: Antiviral activity against Parainfluenza 3 virus infected in Vero cells assessed as inhibition of virus-induced cytopathic effect at 100 uM by MTS assay. Format: functional, organism-based. The procedure, abridged: as §3
Series [12] has as its system Human alphaherpesvirus 1. In words: Antiviral activity against HSV1 virus infected in HEL cells assessed as inhibition of virus-induced cytopathic effect at 100 uM by MTS assay. It is filed as functional, organism-based.
Series [13] has as its system Coxsackievirus B4. As to the kind of experiment: Antiviral activity against Coxsackievirus B4 infected in HeLa cells assessed as inhibition of virus-induced cytopathic effect at 100 uM by MTS assay. Format: functional, organism-based. The procedure, abridged: (§4)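 HeLa cells were infected with the virus, and compounds were tested up to 100 μM. EC50 is the concentration that halves virus-induced cytopathic effect, read by visual CPE scoring or by MTS formazan colorimetric viability measurement.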

In series [14] the test system is HEL. As to the kind of experiment: Cytotoxicity against HEL cells assessed as decrease in cell viability upto 100 uM by MTS assay. As to conditions: human. Format: cell-based.
Series [15] in a line: Cytotoxicity against MDCK cells assessed as alteration in cell morphology by MTS assay. It is filed as cell-based, Canis lupus familiaris. As to conditions: dog. The essentials:
(§5)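 Uninfected host cells were exposed to compound and examined under the microscope. MCC was the minimal compound concentration causing a microscopically detectable change in normal cell morphology.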

The subject of series [16] is Coxsackievirus B4. In words: Antiviral activity against Coxsackievirus B4 infected in Vero cells assessed as inhibition of virus-induced cytopathic effect at 100 uM by MTS assay. It is filed as functional, organism-based. The procedure, abridged: as §3
The subject of series [17] is Respiratory syncytial virus. As to the kind of experiment: Antiviral activity against respiratory syncytial virus infected in HeLa cells assessed as inhibition of virus-induced cytopathic effect at 100 uM by MTS assay. It is filed as functional, organism-based. The essentials: as §4
In series [18] the test system is HeLa. In words: Cytotoxicity against human HeLa cells assessed as alteration in cell morphology by MTS assay. Format: functional. The essentials:
as §1

A short description of series [19]: Cytotoxicity against african green monkey Vero cells assessed as alteration in cell morphology by MTS assay. As to conditions: chlorocebus sabaeus. Format: cell-based. The procedure, abridged: as §5
Series [20] in a line: Cytotoxicity against CRFK cells assessed as decrease in cell viability upto 100 uM by MTS assay. Format: cell-based, Felis catus. As to conditions: cat.
For series [21], the system named is MDCK. As to the kind of experiment: Cytotoxicity against MDCK cells assessed as decrease in cell viability upto 100 uM by MTS assay. It is filed as cell-based, Canis lupus familiaris. As to conditions: dog.

The source made the active and inactive calls. The calls are words filed in the database; no cut-off is given here. A value given as a limit tells only on which side of the number the result lay.

As a reminder, the CC50 is the concentration at which the toxic effect on the cells reaches its halfway point. For the molecule `Nc1nc(O)c2ncn(COC(CO)CO)c2n1` [GANCICLOVIR], the MCC in series [1] is > 100 µM. In addition, the half-maximal cytotoxic concentration (CC50) in series [2] was > 100 µM.

As to `CC(C)(C)C(=O)OCCN(Cn1cc(F)c(=O)[nH]c1=O)S(=O)(=O)c1ccc([N+](=O)[O-])cc1`, the outcome in [3], in series [4], in series [5], in series [6], in series [7] and in series [8] was inactive. The outcome in [10], in series [11], in [12], in [13], in series [16] and in series [17] was inactive. The CC50 in series [9] stood at 69 µM; in series [2] it was 44 µM. The Activity entry in series [14] is on record as “Not Active”. The MCC in series [15] was found to be 20 µM.

For `Nc1ncnc2c1ncn2C[C@H](O)CO` [(S)-DHPA], the MCC in series [18] and in series [19] was > 250 µM each time.

For the molecule `CC(C)(C)C(=O)OCCN(Cn1cc(F)c(=O)[nH]c1=O)S(=O)(=O)c1ccccc1[N+](=O)[O-]`, the outcome in [3], in series [4], in series [5], in series [6], in [7] and in series [8] was inactive. The result in series [10], in series [11], in series [12], in [13], in [16] and in series [17] was inactive. Moreover, the half-maximal cytotoxic concentration (CC50) in series [9] was > 100 µM; in series [2], 14 µM. Besides, the Activity result in [14] is given as “Not Active”. In addition, the MCC in [15] is 4 µM.

On to `CC(=O)Nc1ccc(S(=O)(=O)N(CCOC(=O)C(C)(C)C)Cn2ccc(=O)[nH]c2=O)cc1`, for which the outcome in [3], in series [4], in series [5], in [6], in series [7] and in series [8] was inactive. Moreover, the result in series [10], in series [11], in series [12], in series [13], in series [16] and in series [17] was inactive. For the same molecule, the MCC in [19] is 40 µM. The Activity entry in series [20], in series [21] and in series [14] was “Not Active” throughout.

For `CC(=O)Nc1ccc(S(=O)(=O)N(CCOC(=O)C(C)(C)C)Cn2cc(C)c(=O)[nH]c2=O)cc1`, the result in series [3], in [4], in [5], in series [6], in series [7] and in series [8] was inactive. The result in series [10], in [11], in series [12], in series [13], in series [16] and in series [17] was inactive. In series [19], the MCC is 40 µM. The Activity result in series [20], in series [21] and in series [14] was “Not Active” throughout.

Consider `O=c1[nH]c(=O)n([C@H]2C[C@H](O)[C@@H](CO)O2)cc1/C=C/Br` [BRIVUDINE], for which the MCC in [18], in series [19] and in series [1] was > 250 µM in each case.

As for `Nc1nc2c(ncn2COCCO)c(=O)[nH]1` [ACYCLOVIR], in series [1], the MCC was > 250 µM.
